# UCH37 inh – inhibitors of human UCH37 deubiquitinase, primary screen, biochemical, Ub-AMC cleavage, fluorescence. inhibition, % (no concentration beside the values). Ubiquitin carboxyl-terminal hydrolase isozyme L5 (Homo sapiens), Q9Y5K5. purified proteasome/UCH37. actives 0.33% (n = 330,000). AID 588478, 2011;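 active = mean inhibition over replicate wells above about 20%, limit read from the data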;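 also: 0% = compound-free wells with enzyme and 100% = wells lacking proteasome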
#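 Signal – fluorescence, ex 355 nm, em 460 nm · System – Proteasome-bound UCH37 · Input – 0.15 nM proteasome as dispensed · Timing – 30 min preincubation with enzyme, 25 min cleavage at room temperature · Read-out basis – percent inhibition of cleavage signal versus uninhibited and no-proteasome wells · Medium – Tris-HCl pH 7.4 with ATP-MgCl2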
# MEKK2 WT-MEK5 – modulators of MEK5 binding to wildtype MEKK2, primary screen, biochemical, multiplex bead flow cytometry, Alexa488-MEK5. Alexa488-MEK5 binding to MEKK2 WT; actives lie on both sides. binding response (% of control), % at 10 µM. actives 1.1% (n = 290,000). AID 1531, 2009; in the data active = binding response below about 67% or above about 130%
# MEKK3 PB1 HTS – modulators of MEKK3-MEK5 PB1 binding, primary screen, biochemical, wildtype MEKK3, multiplex bead flow cytometry, Alexa488-MEK5; AID 1529, 2009; binding response (% of control), % at 10 µM; actives 1.4% (n = 290,000); bead-based flow cytometry, Alexa488-MEK5 binding to MEKK3; actives lie on both sides; 0 = blocked by unlabeled MEK5, 100 = vehicle;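 active = binding response more than 3 SD above or below the average of its plate-row segment, actives on both sides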;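 also: Alexa488 bead fluorescence after subtracting the streptavidin-only scavenger bead signal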
# Target sequence (Q99759 whole entry, looked up): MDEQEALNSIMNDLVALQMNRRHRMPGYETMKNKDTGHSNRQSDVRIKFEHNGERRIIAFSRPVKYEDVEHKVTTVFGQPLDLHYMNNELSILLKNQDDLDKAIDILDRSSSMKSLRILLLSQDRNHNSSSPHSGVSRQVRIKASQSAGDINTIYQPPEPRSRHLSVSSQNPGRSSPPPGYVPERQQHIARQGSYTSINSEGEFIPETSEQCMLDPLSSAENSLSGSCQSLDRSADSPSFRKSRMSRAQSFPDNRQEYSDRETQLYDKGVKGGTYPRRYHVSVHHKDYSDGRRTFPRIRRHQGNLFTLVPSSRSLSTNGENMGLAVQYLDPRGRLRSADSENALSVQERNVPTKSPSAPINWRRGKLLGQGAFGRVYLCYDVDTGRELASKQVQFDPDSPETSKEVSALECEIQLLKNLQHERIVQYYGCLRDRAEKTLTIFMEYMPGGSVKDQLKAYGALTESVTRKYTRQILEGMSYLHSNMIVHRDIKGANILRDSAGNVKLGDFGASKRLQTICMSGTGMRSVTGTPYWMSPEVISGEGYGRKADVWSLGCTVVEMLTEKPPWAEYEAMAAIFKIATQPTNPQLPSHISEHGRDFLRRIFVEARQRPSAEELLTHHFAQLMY
# Apaf-1 inh – inhibitors of human Apaf-1 apoptosome, primary screen, biochemical, DEVD-Rh110 fluorescence, uHTS. actives 0.71% (n = 330,000). reconstituted apoptosome caspase-3 activity. inhibition, % at 20 µM. Apoptotic protease-activating factor 1 (Homo sapiens), O14727; active = inhibition of at least 40% at 20 µM;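 also: plate controls were DMSO wells for no effect and DEVD-CHO caspase inhibitor wells for full effect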
#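 System: reconstituted apoptosome with Apaf-1, cytochrome c, caspase-9, procaspase-3, dATP; Signal: Rh110 fluorescence intensity; Schedule: 30 min compound preincubation, 50 min activation, room temperature; Reagent: cytochrome c trigger plus (Z-DEVD)2-Rh110 caspase-3 substrate.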
# MEKK2 mut-MEK5 – MEK5 binding signal on mutant MEKK2 PB1, primary screen, biochemical, multiplex bead flow cytometry, Alexa488-MEK5. Alexa488-MEK5 binding to MEKK2 mutant. actives 0.35% (n = 290,000). percent response, % at 10 µM; in the data active = percent response above about 24%, passing the limit was not always enough
# UBC13 polyUb – UBC13 polyubiquitin chain formation inhibitors, primary screen, biochemical, TR-FRET, uHTS; inhibition, % at 20 µM; AID 485273, 2010; actives 0.47% (n = 330,000); in the data active = inhibition above about 45%, passing the limit was not always enough
# MEKK2wt confirm – modulators of MEK5 binding to wildtype MEKK2, confirmation, biochemical, single concentration, multiplex bead flow cytometry; binding response (% of control), % at 10 µM; shares compounds with MEKK3 PB1 HTS; actives 2.4% (n = 5,900); Alexa488-MEK5 binding to MEKK2 WT; actives lie on both sides; in the data active = binding response below about 16% or above about 210%; inactive = in between
# MEKK2mut-MEK5 – mutant MEKK2 PB1-MEK5 binding signal retest – biochemical, single concentration, multiplex bead flow cytometry, confirmation; Alexa488-MEK5 binding to MEKK2 mutant; actives 2% (n = 5,900); percent response, % at 10 µM; shares compounds with MEKK3 PB1 HTS; in the data active = percent response mostly above about 71%, no sharp cut-off; inactive = mostly below about 38%;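 also: higher means compound restores mutant binding toward wildtype level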
# MEKK3-MEK5 inh – MEKK3 wild-type PB1 binding to MEK5, inhibitors, confirmation, biochemical, bead multiplex flow cytometry, single concentration, wildtype. shares compounds with MEKK3 PB1 HTS. Alexa488-MEK5 binding to MEKK3; stronger effect = lower value. binding response (% of control), % at 10 µM. actives 1.8% (n = 5,900). AID 1894, 2009;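 active = binding response below 72% of control, or above a set upper limit, though filed actives all read lower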;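 also: 100% = DMSO only wells and 0% = binding blocked by excess unlabeled MEK5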
# Active calls of the source: *; / = not tested or not shown; ! = not confirmed by another sample; [ ] = remark or other dose. Sampled rows, rich in hits. Any-hit rate of the full collection: about 3%.
SMILES,UCH37 inh,MEKK2 WT-MEK5,MEKK3 PB1 HTS,Apaf-1 inh,MEKK2 mut-MEK5,UBC13 polyUb,MEKK2wt confirm,MEKK2mut-MEK5,MEKK3-MEK5 inh
CCc1ccc(-c2cc(C)no2)cc1S(=O)(=O)N1CCOc2ccc(C)cc21,1,96,99,9,-7,-1,/,/,/
O=C(O)C(Cc1ccccc1)N1C(=O)/C(=C/C=C/c2ccco2)SC1=S (centres undefined),24*,40*[inhibitor],37*[inhibitor],/,-16,/,89,-5,97
CCCCC(=O)N(c1ccc(C)c(C)c1)C1C=CS(=O)(=O)C1 (centres undefined),2,-7.0*[inhibitor],1.0*[inhibitor],-11,-22,2,99,-5,101
Cc1cc(SCC(=O)Nc2cccc(S(=O)(=O)NC3=NCCCCC3)c2)c(C)cc1Br,3,99,104,21,1,-8,/,/,/
CSc1ccccc1NC(=O)CN(C)CC(=O)Nc1cc(C)ccc1C,1,96,68*[inhibitor],-14,-2,11,99,-13,99
Nc1ccc(C(=O)OCC(=O)N2CCN(C(=O)c3ccco3)CC2)cc1[N+](=O)[O-],-1,105,134*,2,0,0,105,8,107
CC1CN(CCc2ccccc2)C(C)C/C1=N/O (centres undefined),/,/,/,-7,/,-3,/,/,/
O=C(NC1CC2CCCC(C1)N2Cc1ccccc1)C1CCCCC1 (centres undefined),-2,130,146*,-4,6,4,96,-6,100
CCCC12CN3CCN(CC(C3)/C1=N\NC(=O)c1ccc(F)cc1)C2,/,95,102,8,-1,1,/,/,/
CS(=O)(=O)N(CC(=O)Nc1c(F)cccc1F)c1cccc([N+](=O)[O-])c1,-4,108,107,3,7,1,/,/,/
CC(=O)c1cccc(NC(=S)NCc2ccccc2)c1,5,98,99,8,3,3,/,/,/
Clc1ccc(-c2cn3cc(Br)ccc3n2)cc1Cl,2,109,150*,9,0,29,93,-2,100
Cc1cccc(C)c1OCC(=O)NN=Cc1ccncc1,4,/,/,/,/,/,/,/,/
NNC(=O)c1ccc(Cn2cc(Br)c(N)n2)cc1,4,95,96,-40,-4,3,/,/,/
CCOc1ccc(/C=C2\SC(=S)N(Nc3ccccc3)C2=O)cc1OC,0,66,128*,7,-2,-11,65,-16,93
O=C(c1ccc2c3c(cccc13)CC2)N1CCOCC1,5,107,103,-16,9,6,/,/,/
O=C(CCN1CCN(C/C=C/c2ccccc2)CC1)Nc1ccc(Cl)cc1,3,120,111,8,10,2,/,/,/
NS(=O)(=O)c1ccc(NC(=S)NC2CC2)cc1,3,95,99,-21,-5,4,/,/,/
C=CCNC(=S)NNC(=O)C(CC(C)C)CC(C)O (centres undefined),1,94,93,-6,2,6,/,/,/
CC(NC(=O)C(=O)NCCC1=CCCCC1)c1ccccc1 (centres undefined),2,105,139*,9,0,-3,98,-2,98
CC(=O)C1=C(O)C(=O)N(Cc2ccco2)C1c1cccc(F)c1 (centres undefined),5,113,129*,12,0,-15,97,-7,96
O=C(O)c1cccc(NC(=S)NC(NC(=O)c2cccc([N+](=O)[O-])c2)C(Cl)(Cl)Cl)c1 (centres undefined),0,104,110,2,7,-12,/,/,/
COCc1[nH][nH]c(=O)c1/C=N/N1CCOCC1,/,56,40*[inhibitor],-3,-17,1,104,5,107
CN(c1ccccc1)S(=O)(=O)c1ccc(Cl)c(C(=O)OCC(=O)NC2CCS(=O)(=O)C2)c1 (centres undefined),0,106,106,-3,2,0,/,/,/
O=C(Nc1cccc(Cl)c1)Nc1cccc(Cl)c1,4,161*,112,11,16,-4,150,32,105
SMILES,UCH37 inh,MEKK2 WT-MEK5,MEKK3 PB1 HTS,Apaf-1 inh,MEKK2 mut-MEK5,UBC13 polyUb,MEKK2wt confirm,MEKK2mut-MEK5,MEKK3-MEK5 inh
COc1ccc(C(=O)NCCc2ccccc2F)cc1OC1CCN(C(C)=O)CC1,1,108,104,9,2,-7,/,/,/
Fc1cccc(Cl)c1Cn1nnc2c(NCc3ccncc3)ncnc21,3,82,104,-21,63*,-8,104,-4,95
CC(C)(C)c1ccc(C(=O)N2CCC(C(=O)NC3CCCCCC3)CC2)cc1,1,95,104,9,-4,-2,/,/,/
O=[N+]([O-])c1ccc(N2CCc3ccccc3C2)cc1,5,105,105,12,5,-6,/,/,/
CCOc1ccccc1CN1C(=O)c2ccccc2C1C(=O)NC(C)CC (centres undefined),0,123,128*,5,5,-8,97,-7,97
CC(=O)N1CCN(C(=O)c2cccc(S(=O)(=O)N3CCN(c4ccc(F)cc4)CC3)c2)CC1,2,/,/,0,/,6,/,/,/
CCOc1ccc(/C=N/NC(=O)CN2CCSCC2)cc1,/,93,91,-8,-4,1,/,/,/
NC(N)=N/N=C/c1c(Cl)cccc1Cl,/,51,44*![inhibitor],5,-13,-7,102,-4,100
OC1(c2cccc(C(F)(F)F)c2)CCN(CCN2CCCCC2)CC1,3,140*,109,4,16,7,137,31,106
CN(C)CCNC(=O)c1c(NC(=O)c2ccccc2)sc2c1CCCC2,0,148*,109,11,14,18,134,18,106

# Source: PubChem
